TbHK1 inh = T. brucei hexokinase 1 inhibition. recombinant TbHK1, G6PDH-coupled NADH A340. inhibition, % at 10 µM. 220,000 compounds, 0.11% hits. AID 1430;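 active = inhibition of 50% or more in the single-dose primary screen; inactive = inhibition below 50%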
RanGTP-Imp inh = inhibitors of RanGTP-importin-beta interaction, primary screen, biochemical, FRET, CFP-Ran, YFP-importin-beta, homogeneous; cell-free CFP-Ran/YFP-importin-beta FRET ratio; inhibition, % (no concentration beside the values); 300,000 compounds, 1.1% hits;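 active = more than half of the replicate wells show a fall in the fluorescence ratio signal beyond about 16%, limit read from the data, passing the limit was not always enough; inconclusive = exactly half of the replicate wells pass the set limit; inactive = fewer than half of replicates pass the limit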;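 also: 0% = DMSO wells and 100% = Ran loaded with GDP instead of GTP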
Hck-Nef inh = human Hck-Nef kinase inhibition. 220,000 compounds, 0.68% hits. Recombinant Hck-YEEI plus Nef, Z-Lyte FRET kinase assay. P08631. inhibition, % at 20 µM;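 active = Hck-Nef kinase inhibition above about 50%, limit read from the data; inactive = inhibition below that limit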;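 also: 0% = DMSO with Hck plus Nef and 100% = Hck alone without Nef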
Target sequence (P08631 whole entry, looked up): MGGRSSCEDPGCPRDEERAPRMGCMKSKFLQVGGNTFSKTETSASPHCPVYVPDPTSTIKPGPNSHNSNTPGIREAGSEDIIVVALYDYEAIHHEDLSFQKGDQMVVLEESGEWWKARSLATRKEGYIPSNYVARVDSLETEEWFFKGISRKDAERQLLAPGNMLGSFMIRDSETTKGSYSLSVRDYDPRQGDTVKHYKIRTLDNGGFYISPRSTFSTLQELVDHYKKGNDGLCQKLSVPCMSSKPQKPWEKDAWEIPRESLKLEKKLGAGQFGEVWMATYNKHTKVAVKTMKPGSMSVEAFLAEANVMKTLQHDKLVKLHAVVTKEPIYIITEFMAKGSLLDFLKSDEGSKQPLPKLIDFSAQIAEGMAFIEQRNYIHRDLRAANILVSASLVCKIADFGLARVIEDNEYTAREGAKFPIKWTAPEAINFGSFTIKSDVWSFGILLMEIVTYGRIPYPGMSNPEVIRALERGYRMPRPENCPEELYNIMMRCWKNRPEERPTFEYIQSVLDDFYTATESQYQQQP
Runt-SMMHC FRET = blocks binding of human RUNX1 Runt domain to CBFb-SMMHC; inhibition, % at 20 µM; 220,000 compounds, 0.74% hits; Q01196+Q13951; Cerulean-Runt/Venus-CBFb-SMMHC FRET ratio 530/480, 1 h;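 active = mean inhibition across duplicate retests at 20 µM reaching about 50%, limit read from the data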;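 also: 0% = DMSO wells and 100% = wells with excess untagged CBFb-SMMHC; inhibitors lower the FRET ratio by blocking Runt binding to CBFb-SMMHC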
Runt-CBFb FRET = blocks binding of human RUNX1 Runt domain to CBFb; Cerulean-Runt/Venus-CBFb FRET ratio 530/480, 1 h; inhibition, % at 20 µM; 220,000 compounds, 0.46% hits; AID 1496;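 active = inhibition over about 50% at 20 µM in the single-dose screen, limit read from the data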;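 also: 0% = DMSO wells and 100% = excess unlabeled CBFb competitor control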
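System: Cerulean-labeled Runt domain protein | Quantity: 100 nM of each labeled protein | Schedule: 1 h compound exposure, room temperature | Detection: Fluorescence energy transfer, 422 nm excitation, 530/480 nm emission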
14-3-3 Bad inh = disrupts binding of bovine 14-3-3 zeta to phospho-Bad peptide; P63103; TR-FRET 14-3-3zeta/Dy647-pBad peptide displacement, 1 h; inhibition, % at 21.7 µM; 220,000 compounds, 0.71% hits; AID 781;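 active = inhibition above about 70%, limit read from the data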;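 also: 0% = full 14-3-3 plus peptide FRET controls and 100% = background without 14-3-3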
YIC FRET counter = counter-screen YIC FRET for RanGTP-importin-beta inhibitors. shares compounds with RanGTP-Imp inh. Purified YIC probe, intramolecular FRET ratio YFP/CFP. IC50, µM. 1,000 compounds, 40% hits;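 active = fitted half-maximal inhibitory concentration no more than tenfold above the top dose tested; inconclusive = flat fit with 30 to 70% activity, or poor fit; inactive = half-maximal concentration beyond tenfold above the top dose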
Numbers without * were called inactive; ? = inconclusive; . = not tested or not shown. Only some compounds are listed: those with a hit (about 2.2% of all), similar ones and a draw of the others.

SMILES	TbHK1 inh	RanGTP-Imp inh	Hck-Nef inh	Runt-SMMHC FRET	Runt-CBFb FRET	14-3-3 Bad inh	YIC FRET counter
Cc1ccc2cc(CN(CC3CCCO3)C(=S)Nc3ccccc3)c(=O)[nH]c2c1C (stereo not given)	-19.7	17.8*	1.3	1.2	-0.4	-26.4	>50
CC1Cc2cc(S(=O)(=O)NCc3ccccc3)ccc2N1C(=O)C1CC1 (stereo not given)	.	18.2*	.	.	.	.	>50
COc1ccc(C(=O)NCCNc2nc3c(C)cccc3cc2C#N)cc1	.	36.2*	.	.	.	.	18.2*
Oc1ccc(-c2[nH]ncc2-c2cccc3cccnc23)c(O)c1	2.0	17.4*	-0.4	1.7	0.2	-2.8	>50
O=c1cc(N2CCC(Cc3ccccc3)CC2)[nH]c(=O)n1C1CCCCC1	3.9	21.5*	-0.5	1.1	-5.3	4.2	>50
Cc1cccc(C(=O)NCCNc2nc3cc(C)c(C)cc3cc2C)c1	-8.0	2.8	25.0	-0.7	-1.6	18.8	.
Cc1cccc(C2=NN(c3ccc(Br)cc3)[C@@H](C(=O)N3CCOC3=O)[C@@H]2c2ccc(F)cc2)c1	-17.3	18.0*	1.5	55.6	17.5	9.0	35.1*
O=C(Nc1ccc2c(c1)OCO2)c1ccc2c(c1)S(=O)(=O)c1ccccc1C2=O	.	2.6	.	.	.	.	.
Cc1ccc(S(N)(=O)=O)cc1NC(=O)/C=C/c1ccc2c(c1)OCO2	-35.2	6.1	18.7	-1.0	1.6	-0.6	.
C#CCN1C(=O)S/C(=C/C=C/c2ccc(N(C)C)cc2)C1=O	23.7	.	5.2	-66.7	-28.2	-9.6	.
CCCCc1cc(-c2n[nH]c(=S)o2)c2ccccc2n1	.	20.1*	.	.	.	.	>50
CCCc1cc(=O)oc2cc(OCC(=O)NCCCN3CCOCC3)c(Cl)cc12	.	-2.2	.	.	.	.	.
CC(=O)Oc1cc2oc(=O)cc(C)c2cc1OC(C)=O	-13.2	30.2*	68.2*	41.9	81.0*	-4.0	44.8*
CC(=O)c1cc(CN2CCN(Cc3ccccc3)C(CCO)C2)cs1 (stereo not given)	4.7	0.4	9.5	-2.5	2.4	-4.5	.
COc1cc(OC)cc(C(=O)N[C@H](C(=O)OCC(=O)Nc2ccc(C(C)C)cc2)C(C)C)c1	-1.5	-5.1	3.3	-0.5	-1.7	1.3	.
Cc1ccc(S(=O)(=O)C(C#N)c2nc3ccccc3nc2N2CC(C)OC(C)C2)cc1C (stereo not given)	-1.5	2.7	3.8	64.8	10.5	29.0	.
COC(=O)C1=CN(Cc2ccccc2)C=C(C(=O)OC)C1c1cc(F)ccc1F	.	23.8*	.	.	.	.	20.9*
CCN(CC)c1ccc(NC(=O)COC(=O)c2ccc3ccccc3n2)cc1	-1.6	-2.2	-23.4	14.5	8.2	9.0	.
CC(C)CCN(CCC(C)C)CC(O)Cn1c2ccccc2c(=O)c2ccccc21 (stereo not given)	10.6	57.2*	117.2*	82.5*	107.1*	-4.8	3.73*
O=C(/C=C/c1cccs1)Nc1ccc([N+](=O)[O-])cc1	-14.6	18.8*	-0.1	-0.5	-6.0	-12.1	>50
O=C(COC(=O)CSCC(=O)N1CCCCC1)Nc1ccc(Cl)cc1	31.9	28.3*	2.5	4.4	-1.5	0.4	>50
N#Cc1ccc2nc3c(nc2c1)CCCC3	.	-3.5	.	.	.	.	.
COC(=O)Cc1c(C)c2ccc(O)c(CNCc3ccc(OC)c(OC)c3)c2oc1=O	.	32.6*	.	.	.	.	7.33*
COC(=O)/C=c1/s/c(=C(/C#N)C(=O)NCc2ccccc2)n(-c2ccccc2)c1=O	-26.0	1.0	-1.7	-16.2	-11.5	13.6	.
O=C(O)c1ccccc1N=Nc1c(O)[nH]c2ccc([N+](=O)[O-])cc12	.	2.2	.	.	.	.	.
CCOc1ccc(CN(C(=O)c2ccccn2)c2ccc(OC)c(Cl)c2)cc1	.	-1.1	.	.	.	.	.
CC1(C)Cc2c(c(N3CCOCC3)nc3sc(C(N)=O)c(N)c23)CO1	-33.3	6.5	25.0	-5.3	29.5	-5.2	.
CC(C)CC(=O)c1c[nH]c(C(=O)N2CCN(Cc3ccccc3)CC2)c1	4.4	-0.1	-7.2	-2.8	-5.1	-6.6	.
O=c1cc(N2CCc3ccccc3C2)[nH]c(=O)n1C1CCCCC1	-3.8	53.6*	0.3	2.3	-0.2	2.9	>50
CNC(=O)c1c(C)[nH]c(=S)c(C#N)c1-c1ccco1	-18.4	31.0*	-163.0	44.8	31.1	-0.2	>50

Screens as filed in PubChem BioAssay.
